Data as given in ChEMBL document CHEMBL4130609, “Nitrobenzoyl Sesquiterpenoids with Cytotoxic Activities from a Marine-Derived Aspergillus ochraceus Fungus” (J Nat Prod, 2018).

How the values were obtained:
RAW264.7 [1] = experiment: Cytotoxicity against mouse RAW264.7 cells at 0.5 to 4 uM after 8 hrs by MTT assay; assay type: cell-based; conditions: raw264.7, 8 h
Outline: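 Luciferase-reporter RAW264.7 cells received compounds at 4, 2, 1 and 0.5 μM for 30 min, then 1 μg/mL LPS for 8 h. Viability at these concentrations was assessed by MTT.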

ACHN = experiment: Cytotoxicity against human ACHN cells after 72 hrs by CCK8 assay; assay type: functional, cell-based
Outline: (§1)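 ACHN cells grown in MEM with 10% FBS; OS-RC-2 and 786-O cells grown in RPMI1640 with 10% FBS. Seeded at 400 to 800 cells/well and treated with a 9-point series from 100 down to 0.00153 μM, or solvent control, for 72 h. Viability read by CCK-8 absorbance at 450 nm in triplicate. IC50 taken from dose–response curves.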

OS-RC-2 = experiment: Cytotoxicity against human OS-RC2 cells after 72 hrs by CCK8 assay; assay type: functional, cell-based; conditions: OS-RC-2, 72 h; outline: as §1
786-0 [2] = experiment: Cytotoxicity against human 786-O cells after 72 hrs by CCK8 assay; assay type: functional, cell-based; conditions: 786-0, 72 h; outline: as §1
786-0 [3] = experiment: Cell cycle arrest in human 786-O cells assessed as accumulation at G0/G1 phase at 1 uM after 24 hrs by propidium iodide staining based flow cytometric method (reference value: 42.07%); assay type: functional
786-0 [4] = experiment: Cell cycle arrest in human 786-O cells assessed as accumulation at S phase at 1 uM after 24 hrs by propidium iodide staining based flow cytometric method (reference value: 47.35%); assay type: functional
786-0 [5] = experiment: Cell cycle arrest in human 786-O cells assessed as accumulation at G2/M phase at 1 uM after 24 hrs by propidium iodide staining based flow cytometric method (reference value: 10.58%); assay type: functional
786-0 [6] = experiment: Cell cycle arrest in human 786-O cells assessed as accumulation at G0/G1 phase at 2 uM after 24 hrs by propidium iodide staining based flow cytometric method (reference value: 42.07%); assay type: functional
786-0 [7] = experiment: Cell cycle arrest in human 786-O cells assessed as accumulation at S phase at 2 uM after 24 hrs by propidium iodide staining based flow cytometric method (reference value: 47.35%); assay type: functional
786-0 [8] = experiment: Cell cycle arrest in human 786-O cells assessed as accumulation at G2/M phase at 2 uM after 24 hrs by propidium iodide staining based flow cytometric method (reference value: 10.58%); assay type: functional
786-0 [9] = experiment: Cell cycle arrest in human 786-O cells assessed as accumulation at G0/G1 phase at 1 uM after 72 hrs by propidium iodide staining based flow cytometric method (reference value: 44.95%); assay type: functional
786-0 [10] = experiment: Cell cycle arrest in human 786-O cells assessed as accumulation at S phase at 1 uM after 72 hrs by propidium iodide staining based flow cytometric method (reference value: 42.76%); assay type: functional
786-0 [11] = experiment: Cell cycle arrest in human 786-O cells assessed as accumulation at G2/M phase at 1 uM after 72 hrs by propidium iodide staining based flow cytometric method (reference value: 12.29%); assay type: functional
786-0 [12] = experiment: Cell cycle arrest in human 786-O cells assessed as accumulation at G0/G1 phase at 2 uM after 72 hrs by propidium iodide staining based flow cytometric method (reference value: 44.95%); assay type: functional
786-0 [13] = experiment: Cell cycle arrest in human 786-O cells assessed as accumulation at S phase at 2 uM after 72 hrs by propidium iodide staining based flow cytometric method (reference value: 42.76%); assay type: functional
786-0 [14] = experiment: Cell cycle arrest in human 786-O cells assessed as accumulation at G2/M phase at 2 uM after 72 hrs by propidium iodide staining based flow cytometric method (reference value: 12.29%); assay type: functional
786-0 [15] = experiment: Induction of apoptosis in human 786-O cells assessed as live cells at 1 uM after 24 hrs by Annexin-V-FITC/propidium iodide staining based flow cytometric method (reference value: 81.4%); assay type: functional
786-0 [16] = experiment: Induction of apoptosis in human 786-O cells assessed as early apoptotic cells at 1 uM after 24 hrs by Annexin-V-FITC/propidium iodide staining based flow cytometric method (reference value: 1.6%); assay type: functional
786-0 [17] = experiment: Induction of apoptosis in human 786-O cells assessed as late apoptotic cells at 1 uM after 24 hrs by Annexin-V-FITC/propidium iodide staining based flow cytometric method (reference value: 7%); assay type: functional
786-0 [18] = experiment: Induction of apoptosis in human 786-O cells assessed as necrotic cells at 1 uM after 24 hrs by Annexin-V-FITC/propidium iodide staining based flow cytometric method (reference value: 10%); assay type: functional
786-0 [19] = experiment: Induction of apoptosis in human 786-O cells assessed as live cells at 2 uM after 24 hrs by Annexin-V-FITC/propidium iodide staining based flow cytometric method (reference value: 81.4%); assay type: functional
786-0 [20] = experiment: Induction of apoptosis in human 786-O cells assessed as early apoptotic cells at 2 uM after 24 hrs by Annexin-V-FITC/propidium iodide staining based flow cytometric method (reference value: 1.6%); assay type: functional
786-0 [21] = experiment: Induction of apoptosis in human 786-O cells assessed as late apoptotic cells at 2 uM after 24 hrs by Annexin-V-FITC/propidium iodide staining based flow cytometric method (reference value: 7%); assay type: functional
786-0 [22] = experiment: Induction of apoptosis in human 786-O cells assessed as necrotic cells at 2 uM after 24 hrs by Annexin-V-FITC/propidium iodide staining based flow cytometric method (reference value: 10%); assay type: functional
786-0 [23] = experiment: Induction of apoptosis in human 786-O cells assessed as live cells at 1 uM after 72 hrs by Annexin-V-FITC/propidium iodide staining based flow cytometric method (reference value: 82.2%); assay type: functional
786-0 [24] = experiment: Induction of apoptosis in human 786-O cells assessed as early apoptotic cells at 1 uM after 72 hrs by Annexin-V-FITC/propidium iodide staining based flow cytometric method (reference value: 1.2%); assay type: functional
786-0 [25] = experiment: Induction of apoptosis in human 786-O cells assessed as late apoptotic cells at 1 uM after 72 hrs by Annexin-V-FITC/propidium iodide staining based flow cytometric method (reference value: 4.2%); assay type: functional
786-0 [26] = experiment: Induction of apoptosis in human 786-O cells assessed as necrotic cells at 1 uM after 72 hrs by Annexin-V-FITC/propidium iodide staining based flow cytometric method (reference value: 12.5%); assay type: functional
786-0 [27] = experiment: Induction of apoptosis in human 786-O cells assessed as live cells at 2 uM after 72 hrs by Annexin-V-FITC/propidium iodide staining based flow cytometric method (reference value: 82.2%); assay type: functional
786-0 [28] = experiment: Induction of apoptosis in human 786-O cells assessed as early apoptotic cells at 2 uM after 72 hrs by Annexin-V-FITC/propidium iodide staining based flow cytometric method (reference value: 1.2%); assay type: functional
786-0 [29] = experiment: Induction of apoptosis in human 786-O cells assessed as late apoptotic cells at 2 uM after 72 hrs by Annexin-V-FITC/propidium iodide staining based flow cytometric method (reference value: 4.2%); assay type: functional
786-0 [30] = experiment: Induction of apoptosis in human 786-O cells assessed as necrotic cells at 2 uM after 72 hrs by Annexin-V-FITC/propidium iodide staining based flow cytometric method (reference value: 12.5%); assay type: functional
RAW264.7 [31] = experiment: Inhibition of LPS-induced NFkappaB (unknown origin) activation expressed in mouse RAW264.7 cells at 4 uM pretreated for 30 mins followed by LPS-stimulation after 8 hrs by luciferase reporter gene assay relative to control; assay type: cell-based; conditions: Homo sapiens
Outline: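 RAW264.7 cells stably carrying an NF-κB luciferase reporter were pretreated with compounds for 30 min at 4, 2, 1 and 0.5 μM. They were then stimulated with 1 μg/mL LPS for 8 h. Luciferase activity was measured in triplicate. BAY11-7082 at 5 μM served as positive control.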

`CO[C@H]1C2=C(COC2=O)[C@@]2(C)CCC[C@](C)(CO)[C@@H]2[C@@H]1O` was tested, and the Activity (RAW264.7 [1]) was “Non-Toxic”.

With `CC(=O)OC[C@@]1(C)CCC[C@@]2(C)[C@H]1[C@H](OC(=O)c1ccc([N+](=O)[O-])cc1)C=C1C(=O)OC[C@@]12O` the IC50 (ACHN) was 4.1 µM, the IC50 (OS-RC-2) was 5.3 µM and the IC50 (786-0 [2]) was 2.3 µM. The Activity (786-0 [3]) was 38%, the Activity (786-0 [4]) was 47% and the Activity (786-0 [5]) was 8.53%. The Activity (786-0 [6]) was 42.23%, the Activity (786-0 [7]) was 49.91% and the Activity (786-0 [8]) was 7.86%. For the same compound, the Activity (786-0 [9]) was 54.16%, the Activity (786-0 [10]) was 32.77% and the Activity (786-0 [11]) was 13.06%. For the same compound, the Activity (786-0 [12]) was 51.06%, the Activity (786-0 [13]) was 35.56% and the Activity (786-0 [14]) was 13.38%. It also gave an Activity (786-0 [15]) of 78.6%, an Activity (786-0 [16]) of 1.3% and an Activity (786-0 [17]) of 4.3%. The Activity (786-0 [18]) was 15.8%, the Activity (786-0 [19]) was 66.5% and the Activity (786-0 [20]) was 1.1%. It also gave an Activity (786-0 [21]) of 6.5%, an Activity (786-0 [22]) of 26% and an Activity (786-0 [23]) of 74.7%. The Activity (786-0 [24]) was 1.7%, the Activity (786-0 [25]) was 5% and the Activity (786-0 [26]) was 18.6%. It also gave an Activity (786-0 [27]) of 58.3%, an Activity (786-0 [28]) of 1% and an Activity (786-0 [29]) of 9.1%. For the same compound, the Activity (786-0 [30]) was 31.5% and the Activity (RAW264.7 [1]) was “Non-Toxic”.

`C[C@]1(CO)CCC[C@]2(C)[C@H]3COC(=O)C3=C[C@@H](OC(=O)c3ccc([N+](=O)[O-])cc3)[C@@H]12` was tested, and the IC50 (ACHN) was 25 µM, the IC50 (OS-RC-2) was 30 µM and the IC50 (786-0 [2]) was 20 µM.

`CNC(=O)c1cc(Oc2ccc(NC(=O)Nc3ccc(Cl)c(C(F)(F)F)c3)cc2)ccn1` [SORAFENIB] showed an IC50 (ACHN) of 3.4 µM, an IC50 (OS-RC-2) of 7 µM and an IC50 (786-0 [2]) of 4.9 µM.

In the case of `CC(=O)OC[C@@]1(C)CCC[C@]2(C)[C@H]3COC(=O)C3=C[C@@H](OC(=O)c3ccc([N+](=O)[O-])cc3)[C@@H]12`, the IC50 (ACHN) is reported as 13 µM, the IC50 (OS-RC-2) is reported as 11 µM and the IC50 (786-0 [2]) is reported as 14 µM. The Activity (RAW264.7 [1]) was “Non-Toxic”.

Work on `C[C@]1(CO)CCC[C@@]2(C)[C@H]1[C@H](OC(=O)c1ccc([N+](=O)[O-])cc1)C=C1C(=O)OC[C@@]12O` yielded an IC50 (ACHN) of 1.5 µM, an IC50 (OS-RC-2) of 1.5 µM and an IC50 (786-0 [2]) of 0.89 µM.

Work on `C[C@]1(COC(=O)c2ccc([N+](=O)[O-])cc2)CCC[C@@]2(C)[C@H]1[C@H](O)C=C1C(=O)OC[C@@]12O` yielded an IC50 (ACHN) of 11 µM, an IC50 (OS-RC-2) of 8.2 µM and an IC50 (786-0 [2]) of 4.3 µM.

In the case of `C[C@]1(COC(=O)c2ccc([N+](=O)[O-])cc2)CCC[C@]2(C)[C@H]3COC(=O)C3=C[C@@H](O)[C@@H]12`, the IC50 (ACHN) is reported as 30 µM, the IC50 (OS-RC-2) is reported as 23 µM and the IC50 (786-0 [2]) is reported as 24 µM. For the same compound, the inhibition (RAW264.7 [31]) was 16% and the Activity (RAW264.7 [1]) was “Non-Toxic”.
